From article PMC3227224 (The Journal of neuroscience : the official journal of the …, 2011)

System: γ-secretase
Format: in vivo, J20 hAPP transgenic mice
Outline: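 Mice of either sex, probe guide in left hippocampus (bregma −3.1 mm, 2.5 mm lateral, 1.2 mm below dura, 12° angle), freely moving in Raturn cages on 12 h light/dark. γ-Secretase inhibitor 3 mg/kg i.p. given during ongoing microdialysis; hourly dialysates in refrigerated collector. Aβ38/40/42 by multiplex electrochemiluminescence (C-terminal-specific capture, SULFO-TAG 6E10 detection), in duplicate; half-lives calculated.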

## C[C@H](NC(=O)Cc1cc(F)cc(F)c1)C(=O)N[C@H]1N=C(c2ccccc2)c2ccccc2N(C)C1=O [Compound E]
3 mo tg (plaque-free) J20 mice, Compound E 3 mg/kg i.p. at time 0 h, ISF sampled hourly at 1 μl/min, Aβ ELISA
  t1/2 of decline of total ISF Aβ after Compound E: ~ 2 h
Young plaque-free (3 mo) tg mouse, first 5 h after Compound E 3 mg/kg i.p.
  ISF Aβ38, Aβ40 and Aβ42 after Compound E in young mice: all 3 peptides fell together
